High-throughput results (PubChem)
Diaph act CS = diaphorase activation or chemical reduction counter-screen | 190,000 compounds, 0.005% hits | Diaphorase/resazurin coupled assay, resorufin fluorescence, 16 min; hits give high values; 1 = vehicle wells, 0 = NADH-free wells | activation factor at 20 µM | AID 1229;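 active = diaphorase activity raised at least twofold by the compound at 20 µM; inactive = activation factor below 2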
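Material: purified diaphorase enzyme from Clostridium kluyveri; Also added: 0.114 mM NADH and 0.1 mM resazurin, final amounts; Doses: single compound dose of 20 µM, 1% DMSO final; Times: 16 min enzyme reaction, ambient temperature; Detection: resorufin fluorescence, excitation 544 nm, emission 590 nm; Measure: increased resorufin signal from activators or reducing compounds.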
Diaphorase inh = diaphorase inhibition or chemical oxidation counter-screen; diaphorase resazurin-to-resorufin fluorescence, NADH, 16 min; bacterial (C. kluyveri) enzyme, not human; inhibition, % at 20 µM; 190,000 compounds, 0.69% hits;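 active = primary screen inhibition at 20 µM above a set limit, cut at about 50% in these data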;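 also: plate controls were DMSO with full reaction for no effect and wells lacking NADH for full effect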
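Assay system: diaphorase enzyme from Clostridium kluyveri. Quantity: enzyme working solution with 0.14 U/mL diaphorase. Schedule: reaction incubation of 16 min at room temperature. Technique: resorufin fluorescence, excitation 544 nm, emission 590 nm. Controls: No-NADH positive control and DMSO neutral control.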
PMI activator = activators of human phosphomannose isomerase; purified human PMI, coupled resazurin fluorescence, 20 min; hits give high values; 1 = vehicle control, 0 substrate-free wells; activation factor at 20 µM; 190,000 compounds, 0.005% hits;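 active = activation factor of 2 or more at 20 µM, relative to plate controls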
FLuc inh counter = inhibits firefly luciferase, flagging false hits in luciferase inhibition screens; AID 1006; inhibition, % at 10 µM; 200,000 compounds, 1.5% hits; P08659; ATPLite firefly luciferase biochemical luminescence, 10 min;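 active = inhibition above about 50% when tested at 10 µM, limit read from the data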
Target sequence (P08659 whole entry, looked up): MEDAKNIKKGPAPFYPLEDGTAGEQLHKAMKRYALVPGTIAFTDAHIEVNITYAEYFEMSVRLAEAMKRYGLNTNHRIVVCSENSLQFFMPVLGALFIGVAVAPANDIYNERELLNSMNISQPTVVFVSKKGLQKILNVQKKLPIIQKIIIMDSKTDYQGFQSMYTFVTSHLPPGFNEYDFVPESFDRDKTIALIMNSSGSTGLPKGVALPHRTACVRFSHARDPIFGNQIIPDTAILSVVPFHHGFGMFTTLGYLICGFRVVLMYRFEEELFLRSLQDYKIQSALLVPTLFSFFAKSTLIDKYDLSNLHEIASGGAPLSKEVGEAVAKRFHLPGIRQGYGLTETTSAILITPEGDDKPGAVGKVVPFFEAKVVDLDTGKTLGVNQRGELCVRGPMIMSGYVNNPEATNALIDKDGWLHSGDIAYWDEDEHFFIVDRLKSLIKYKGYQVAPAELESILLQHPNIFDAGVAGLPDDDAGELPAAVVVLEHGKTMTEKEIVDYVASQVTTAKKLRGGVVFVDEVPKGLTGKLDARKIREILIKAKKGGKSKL
FLuc act counter = firefly luciferase counter-screen for stimulation assays. ATPlite luciferase biochemical, luminescence, 10 min; 0 = ATP-free wells, 1 = DMSO control. activation factor at 10 µM. 200,000 tested, under 10 active. AID 1027;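 active = luciferase activation factor, scaled between plate controls, of at least 2 with compound at 10 µM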
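Assay system: Luciferase/luciferin detection reagent, cell-free biochemical luciferase assay / Also added: ATP substrate / Schedule: 10 min at ambient temperature / Measured by: luminescence measurement of luciferase light output / Benchmarks: low control with PBS replacing ATP, high control enzyme plus ATP without compound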
PMI act hi M6P = increases human PMI activity with near-saturating mannose 6-phosphate; activation factor at 20 µM; coupled PMI enzyme assay, resazurin fluorescence, 20 min; hits give high values; 1 = untreated enzyme, 0 = substrate-free blank; 190,000 compounds, 0.34% hits;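 active = activation factor of 2 or more at 20 µM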
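Test system – human PMI in coupled enzyme assay · Timing – 20 min incubation at room temperature · Detection – Diaphorase-driven resazurin-to-resorufin fluorescence, excitation 544, emission 590 nm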
The depositor's hits bear a star; . = no result given. In the library only some 2.5% were active in any assay of this set; here they are far more common.

SMILES | Diaph act CS | Diaphorase inh | PMI activator | FLuc inh counter | FLuc act counter | PMI act hi M6P
Clc1ccccc1Nc1nc(-c2cccnc2)cs1 | . | . | . | 84* | 0.2 | .
CCc1ccc(C2=NNC(=Nc3c(C)n(C)n(-c4ccccc4)c3=O)SC2)cc1 | 0.8 | 24 | 0.7 | -2 | 1 | 0.7
Cc1ccc(-c2cn3c(=O)cc(C)[nH]c3n2)cc1 | 0.9 | 10 | 1 | 88* | 0.1 | 1
O=C(/C=C/c1ccnc2ccccc12)c1cccs1 | 0.9 | 7 | 0.9 | 96* | 0 | 0.9
CCOc1ccc(-c2nc(-c3cccnc3)no2)cc1 | 0.8 | 15 | 0.9 | 71* | 0.3 | 0.9
CCOc1ncccc1C(=O)OCC(=O)c1ccc(F)cc1 | 0.9 | 5 | 1 | 13 | 0.9 | 1
CCOc1cc(CNc2ccc3c(c2)CCC3)ccc1O | 0.8 | 22 | 1 | -5 | 1.1 | 1.2
O=C(CN1CCC(NC(=O)c2ccccc2Cl)CC1)NCc1ccco1 | 0.9 | 7 | 1.1 | -5 | 1.1 | 1.1
NC1=NC(=O)/C(=C\c2cc([N+](=O)[O-])ccc2Cl)S1 | 0.9 | 14 | 0.9 | -1 | 1 | 0.9
O=C(Nc1ccccc1)Nc1ccc(C(=O)N2CCCC2)cc1 | 0.9 | 5 | 1 | 87* | 0.1 | 1
CCC(=O)NC(=S)Nc1cccc(Cl)c1N1CCCC1 | 0.9 | 9 | 0.8 | -1 | 1 | 0.9
Brc1ccc(-c2nc(-c3ccncc3)no2)o1 | 1 | 5 | 1 | 6 | 0.9 | 0.9
CCC(=O)NC(c1ccc(OC)c(OC)c1)c1cc(Cl)c2cccnc2c1O (configuration not stated) | 0.8 | 25 | 0.9 | 0 | 1 | 0.6
COc1cc(NC(c2ccccc2)c2ccccc2)cc(OC)c1OC | 0.2 | 77* | 0.4 | -1 | 1 | 0.4
N/C(=N\OC(=O)c1ccccc1)c1ccncc1 | 1.1 | -13 | 1.2 | 66* | 0.3 | 1.2
C/C(=N\Nc1ccc([N+](=O)[O-])cc1)c1ccc(N)cc1 | 0.9 | 8 | 1.7 | 2 | 1 | 2.3*
CC(C)c1ccc(S(=O)(=O)N2CCN(C(=O)c3cccc(F)c3)CC2)cc1 | 0.8 | 16 | 0.9 | -7 | 1.1 | 0.9
COc1ccc(S(=O)(=O)N2CCCC2C(=O)n2nc(C)cc2C)cc1 (configuration not stated) | 1 | 2 | 1.1 | 1 | 1 | 1.1
O=C(COC(=O)c1cccc(Br)c1)NCCc1ccc(F)cc1 | 1 | 2 | 1 | -3 | 1 | 1
COC(=O)Cc1ccc2sc(-c3ccccc3)nc2c1 | 0.8 | 19 | 0.9 | 83* | 0.2 | 0.9
O=C(N/N=C1\CCc2ccccc21)c1ccc(O)cc1 | 1 | -3 | 1 | 66* | 0.3 | 0.9
Nc1cc(N)c(OCC(F)(F)F)cc1OCC(F)(F)F | 0.5 | 50* | 1.1 | -6 | 1.1 | 0.4
Cc1ccc(NC(=O)Cn2cc(S(=O)(=O)c3ccc(C)cc3)c(=O)c3cc(F)ccc32)cc1 | 1 | -2 | 1.1 | -5 | 1.1 | 1.1
c1ccc(-c2cn3nc4c(nc3n2)CCCC4)cc1 | 0.9 | 11 | 1.5 | 86* | 0.1 | 1.8
Cc1noc(C)c1COC(=O)C(c1ccccc1)c1ccccc1 | 0.8 | 15 | 1.1 | 0 | 1 | 0.9
SMILES | Diaph act CS | Diaphorase inh | PMI activator | FLuc inh counter | FLuc act counter | PMI act hi M6P
CCCc1ccc(-c2cc(NC(=O)CSc3nnc(N)s3)n(-c3ccccc3)n2)cc1 | 0.8 | 21 | 0.8 | 65* | 0.3 | 0.8
COc1ccc(N=C2S/C(=C\c3ccc(OC(C)C(=O)O)c(OC)c3)C(=O)N2CCc2c[nH]c3ccccc23)cc1 (configuration not stated) | 0.4 | 58* | 0.7 | -7 | 1.1 | 0.7
CCOc1ccc(C(Nc2cccnc2)c2cc(Cl)c3cccnc3c2O)cc1 (configuration not stated) | 0.7 | 30 | 0.8 | -2 | 1 | 0.3
CCOC(=O)N1N=C(c2ccccc2)CC1(O)C(F)(F)F (configuration not stated) | 1 | 4 | 1 | 9 | 0.9 | 1
O=C(O)c1cccc2c1C(=O)c1ccccc1C2=O | 1 | 3 | 1.8 | -4 | 1 | 2.5*
Cc1ccc(C(=O)Nc2sc3c(c2C(=O)O)CCCCC3)o1 | 0.8 | 21 | 1 | 86* | 0.1 | 1
COc1ccc(NC(=O)C2=Cc3cccc(OC)c3OC2)cc1 | 0.8 | 17 | 0.8 | 55* | 0.4 | 0.8
CNc1ncc(C(=O)c2ccc(F)cc2)s1 | 1 | 0 | 1.1 | 14 | 0.9 | 1.1
Nc1ccc2nc(-c3ccc(Cl)cc3)[nH]c2c1 | 0.9 | 10 | 0.9 | 75* | 0.2 | 0.8
CCOc1cc(/C=N/Nc2cccc(C(=O)O)c2)ccc1OC(=O)c1ccccc1 | 0.7 | 26 | 1.6 | -3 | 1 | 2.3*
Cc1cc(/C=C2\Cc3ccccc3C2=O)c(C)n1-c1ccccc1 | 1 | 5 | 1.1 | 91* | 0.1 | 1
c1ccc2[nH]c(-c3ccncc3)nc2c1 | 0.9 | 7 | 0.8 | 9 | 0.9 | 0.9
CCOC(=O)c1c(NC(=O)CSc2nnc(C)s2)sc2c1CCCCC2 | 0.8 | 21 | 0.8 | -6 | 1.1 | 0.9
O=C(COC(=O)c1cc2ccccc2oc1=O)c1cccc([N+](=O)[O-])c1 | 0.9 | 10 | 0.8 | -4 | 1 | 0.9
S=c1[nH]nc(-c2cccnc2)n1/N=C/C=C/c1ccccc1 | 0.5 | 52* | 0.8 | 4 | 1 | 0.9
COc1ccc(OCC(=O)Nc2ccc(C)c(S(=O)(=O)N(C)C)c2)cc1 | 1 | 0 | 1.1 | 6 | 0.9 | 1
N#Cc1c(-c2ccccc2)[nH]c(=S)[nH]c1=O | 0.5 | 51* | 1 | -3 | 1 | 1.1
Cc1cc(C)c(C(N)=O)c(Nc2cccc3ccccc23)n1 | 0.1 | 91* | 0.4 | -5 | 1.1 | 0.4
COc1cc(CNc2ccc3c(c2)CCC3)cc(OC)c1O | 0.4 | 56* | 0.6 | -4 | 1 | 0.7
